Each structure is given as a SMILES string. ≈ marks a conversion by molar mass, not a printed value. A value given as a limit tells only on which side of the number the result lay.

Common to all, as to assay type: functional, cell-based
What all share (settings): Homo sapiens

One test relates to M19-MEL. The test is described as follows: Cytotoxicity against M19 Tumor cell line in SRB Cell viability test. The method, boiled down:
(§1)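 Human tumor cell lines exposed to (pro)drug for 5 days; growth measured by microculture sulforhodamine B assay. ID50 = concentration giving 50% growth inhibition versus untreated control cultures, reported in ng/mL. Experiments run in quadruplicate and results averaged.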

For the next test, the system named is IGROV-1. The test can be described thus: Cytotoxicity against IGROV Tumor cell line in SRB Cell viability test. The method, boiled down: as §1
The subject of a further test is MCF7. The test is described as follows: Cytotoxicity against MCF-7 Tumor cell line in SRB Cell viability test. The method, boiled down:
as §1

Another test concerns A498. The test can be described thus: Cytotoxicity against A498 Tumor cell line in SRB Cell viability test. The method, boiled down: as §1
Another test relates to EVSA-T. The test can be described thus: Cytotoxicity against EVSA-T Tumor cell line in SRB Cell viability test. The method, boiled down: as §1
Another test deals with NCI-H226. The test is described as follows: Cytotoxicity against H226 Tumor cell line in SRB Cell viability test. The gist of the method: as §1
A further test deals with WiDr. The test is described as follows: Cytotoxicity against WIDR Tumor cell line in SRB Cell viability test. The gist of the method: as §1

For `CC(=O)O[C@H]1C(=O)[C@@]2(C)[C@H]([C@H](OC(=O)c3ccccc3)[C@]3(O)CC(OC(=O)[C@H](OC(=O)OCc4ccc(NC(=O)[C@H](CCCCN)NC(=O)[C@H](CC(C)C)NC(=O)[C@H](N)C(C)C)cc4)C(NC(=O)c4ccccc4)c4ccccc4)C(C)=C1C3(C)C)[C@]1(OC(C)=O)CO[C@@H]1C[C@@H]2O.Cl.Cl` (stereo not given in full), the IC50 is 0.02 µg/mL with M19-MEL; 0.027 µg/mL with IGROV-1; 0.0092 µg/mL with MCF7; more than 0.06 µg/mL in the test with A498; 0.0093 µg/mL with EVSA-T; 0.016 µg/mL with NCI-H226. Also, in the test on WiDr, the midpoint of inhibition, the IC50, lay at 0.011 µg/mL.
`CC(=O)O[C@H]1C(=O)[C@@]2(C)[C@H]([C@H](OC(=O)c3ccccc3)[C@]3(O)CC(OC(=O)[C@H](OC(=O)N(C)CCN(C)C(=O)[C@H](CCCCN)NC(=O)[C@H](CC(C)C)NC(=O)[C@H](N)C(C)C)C(NC(=O)c4ccccc4)c4ccccc4)C(C)=C1C3(C)C)[C@]1(OC(C)=O)CO[C@@H]1C[C@@H]2O.Cl.Cl` (stereo not given in full): the IC50 with M19-MEL worked out at 0.024 µg/mL; in the test on IGROV-1, 0.026 µg/mL; with MCF7 it was 0.0069 µg/mL; in the test with A498 it was 0.045 µg/mL; in the test with EVSA-T, 0.0052 µg/mL; with NCI-H226, 0.025 µg/mL. The compound further registered an IC50 with WiDr of 0.011 µg/mL.
As to `CC(=O)O[C@H]1C(=O)[C@@]2(C)[C@H]([C@H](OC(=O)c3ccccc3)[C@]3(O)CC(OC(=O)[C@H](OC(=O)N(C)CCN(C)C(=O)[C@H](CCCCN)NC(=O)[C@H](Cc4ccccc4)NC(=O)[C@@H](C)N)C(NC(=O)c4ccccc4)c4ccccc4)C(C)=C1C3(C)C)[C@]1(OC(C)=O)CO[C@@H]1C[C@@H]2O.Cl.Cl` (stereo not given in full), the IC50 in the test with M19-MEL came out at 0.017 µg/mL; with IGROV-1, 0.011 µg/mL; in the test on MCF7 it was 0.0066 µg/mL; with A498 it was 0.038 µg/mL; in the test with EVSA-T, 0.0072 µg/mL; with NCI-H226, 0.021 µg/mL. This compound came in with an IC50 with WiDr of 0.01 µg/mL.
Take `CC(=O)O[C@H]1C(=O)[C@@]2(C)[C@H]([C@H](OC(=O)c3ccccc3)[C@]3(O)CC(OC(=O)[C@H](OC(=O)NCCNC(=O)[C@H](CCCCN)NC(=O)[C@H](Cc4ccccc4)NC(=O)[C@@H](C)N)C(NC(=O)c4ccccc4)c4ccccc4)C(C)=C1C3(C)C)[C@]1(OC(C)=O)CO[C@@H]1C[C@@H]2O.Cl.Cl` (stereo not given in full): the IC50 was found to be 0.045 µg/mL in the test with M19-MEL; 0.019 µg/mL with IGROV-1; 0.016 µg/mL in the test on MCF7; 0.04 µg/mL in the test on A498; 0.011 µg/mL in the test with EVSA-T; 0.041 µg/mL with NCI-H226. In addition, in the test on WiDr, half-maximal inhibition (IC50) required 0.013 µg/mL.
With `CC(=O)O[C@H]1C(=O)[C@@]2(C)[C@H]([C@H](OC(=O)c3ccccc3)[C@]3(O)C[C@H](OC(=O)[C@H](O)[C@@H](NC(=O)c4ccccc4)c4ccccc4)C(C)=C1C3(C)C)[C@]1(OC(C)=O)CO[C@@H]1C[C@@H]2O` [PACLITAXEL], the IC50 in the test on M19-MEL was less than 0.003 µg/mL; with IGROV-1, 0.01 µg/mL (≈ 11.7 nM); in the test with MCF7, less than 0.003 µg/mL; in the test with A498, less than 0.003 µg/mL; in the test on EVSA-T, less than 0.003 µg/mL; in the test with NCI-H226, less than 0.003 µg/mL. This compound came in with an IC50 in the test with WiDr of less than 0.003 µg/mL.

For orientation: IC50 means the concentration that gives 50% inhibition. A lower IC50 goes with inhibition by little substance.

The values above are taken from ChEMBL document CHEMBL1132947, “Synthesis and biological evaluation of 2'-carbamate-linked and 2'-carbonate-linked prodrugs of paclitaxel: selective activation by the tumor-associated protease plasmin” (J Med Chem, 2000).
